Experimental data from ChEMBL document CHEMBL1140479, “NO donors. Part 16: investigations on structure-activity relationships of organic mononitrates reveal 2-nitrooxyethylammoniumnitrate as a high potent vasodilator” (Bioorg Med Chem Lett, 2007).

Test: Vasodilatory effect in pig pulmonary artery assessed as inhibition of PGF2-alpha-induced contraction
Assay type: functional, tissue-based, Sus scrofa
Details: for pD2: Sus scrofa
Method in brief: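 Porcine lungs from slaughterhouse; small pulmonary artery branches cut into rings (2–3 mm long, 1.5–2 mm diameter), tension measured in organ baths. Rings precontracted with PGF2α; test compounds added cumulatively at contraction plateau (up to 1 mM), DMSO as solvent. Endothelium checked by 10 nM bradykinin relaxation; denuded rings by gentle rubbing, pretreated with 0.2 mM L-NAME. Potency expressed as pD2.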

Row | SMILES | EC50 | pD2
1 | NCCO[N+](=O)[O-] [AMINOETHYL NITRATE] | 0.0315 µM | 7.5
2 | COC(=O)CCO[N+](=O)[O-] | 1.03 µM | 5.99
3 | CC(C)(CO[N+](=O)[O-])C(=O)O | 14.7 µM | 4.83
4 | O=[N+]([O-])OCC(CO)(CO)CO [PENTAERYTHRITYL MONONITRATE] | 72.5 µM | 4.14
5 | CC(C)CO[N+](=O)[O-] | 87.7 µM | 4.01
6 | O=[N+]([O-])OCC(CO[N+](=O)[O-])O[N+](=O)[O-] [NITROGLYCERIN] | 0.0356 µM | 7.44
7 | CC(O[N+](=O)[O-])C(=O)c1ccccc1 (stereo unspecified) | 1.54 µM | 5.81
8 | O=[N+]([O-])O[C@H]1CO[C@H]2[C@@H]1OC[C@H]2O[N+](=O)[O-] [ISOSORBIDE DINITRATE] | 0.424 µM | 6.37
9 | O=C(O)CCO[N+](=O)[O-] | 9.56 µM | 5.02
10 | CCCCO[N+](=O)[O-] | 141 µM | 3.85
11 | O=[N+]([O-])OC1COC2C(O)COC12 (stereo unspecified) | 33.2 µM | 4.48
12 | O=[N+]([O-])OCc1ccccc1 | 0.412 µM | 6.34
13 | O=[N+]([O-])OCCS(=O)(=O)O | 33.5 µM | 4.48
